Test results: ChEMBL document CHEMBL1126896, “Preparation and anti-HIV activity of O-acylated heparin and dermatan sulfate derivatives with low anticoagulant effect” (J Med Chem, 1993)

Tests used:
HuT78 [1] = assay: Giant-cell formation between persistently HIV-1 infected HUT-78 cells and uninfected MOLT-4 cells; type: functional, cell-based
In short: (§1)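 MOLT-4 cells were co-cultured with an equal number of HUT-78 cells persistently infected with HIV-1 IIIB or HIV-2 ROD, with varying compound concentrations. Syncytia were counted by flow cytofluorography after 24 h. EC50 is the concentration giving 50% protection against giant-cell formation.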

[2] = In vitro anticoagulant activity was determined by the clotting test of activated partial thromboplastin time (APTT) on a pool of human plasma; 1-2; type: functional
In short: (§2)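 Activated partial thromboplastin time clotting test on pooled human plasma, run on an automatic coagulometer. Activities were calculated according to the European Pharmacopoeia.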

MT4 [3] = assay: Effective concentration to achieve 50% protection of MT-4 cells against the cytopathic effect of HIV-2; type: functional, cell-based
MT4 [4] = assay: Effective concentration to achieve 50% protection of MT-4 cells against the cytopathic effect of HIV-1; type: functional, cell-based
MT4 [5] = assay: Selectivity index for CC50 (cytotoxic concentration based on the reduction of the viability of mock-infected MT-4 cells) to that of EC50 against HIV-1; type: functional
In short: (§3)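 MT-4 cells at 3 × 10^5 cells/mL were infected with HIV-1 IIIB or HIV-2 ROD at 100 CCID50/mL, or mock-infected, alongside serial compound dilutions. Viability was read by MTT after 5 days at 37 °C. CC50 comes from mock-infected cells and EC50 from protection against cytopathicity. Index = CC50/EC50.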

[6] = system: Human immunodeficiency virus 1; assay: Antiviral activity against HIV-1 infected with […]; type: functional, organism-based
[7] = system: Human immunodeficiency virus 1; assay: Antiviral activity against HIV-1 infected with HTLVIIIB; type: functional, organism-based
[8] = system: Human immunodeficiency virus 2; assay: Antiviral activity against HIV-2 infected with LAV-2 EHO; type: functional, organism-based
MT4 [9] = assay: Selectivity index for CC50 (cytotoxic concentration based on reduction of viability of mock-infected MT-4 cells) to that of EC50 against HIV-2; type: functional; in short: as §3
[10] = In vitro anticoagulant activity determined by clotting test of activated partial thromboplastin time (APTT) on a pool of human plasma; type: functional; in short: as §2
[11] = system: Human immunodeficiency virus 1; assay: Antiviral activity against HIV-1 infected with HIV-1HE; type: functional, organism-based
[12] = system: Simian immunodeficiency virus; assay: Antiviral activity against SIV; type: functional, organism-based
[13] = system: Human immunodeficiency virus 1; assay: Antiviral activity against HIV-1 infected with HTLVIIIB (TIBO); type: functional, organism-based
[14] = system: Human immunodeficiency virus 2; assay: Antiviral activity against HIV-2 infected with LAV-2 ROD; type: functional, organism-based
HuT78 [15] = assay: Giant-cell formation between persistently HIV-2 infected HUT-78 cells and uninfected MOLT-4 cells; type: functional, cell-based; in short: as §1
[16] = Homo sapiens, HuT78, read-out: EC50
[17] = Homo sapiens, MT4, read-out: EC50

SMILES | EC50 (HuT78 [1]; [16]) | APTT [2] | EC50 (MT4 [3]; [17]) | EC50 (MT4 [4]; [17]) | Selectivity index (MT4 [5]) | EC50 [6] | EC50 [7] | EC50 [8] | Selectivity index (MT4 [9]) | APTT [10] | EC50 [11] | EC50 [12] | EC50 [13] | EC50 [14] | EC50 (HuT78 [15]; [16]) | EC50 (HuT78 [1]; hut78) | EC50 (MT4 [3]; mt4) | EC50 (MT4 [4]; mt4) | EC50 (HuT78 [15]; hut78)
COC1C(NC(C)=O)C(OC2C(C(=O)[O-])OC(OC3C(NC(C)=O)C(OC4C(C(=O)[O-])OC(C)C(O)C4O)OC(CO)C3OS(=O)(=O)[O-])C(O)C2O)OC(CO)C1OS(=O)(=O)[O-].[Na+].[Na+].[Na+].[Na+] (stereo unspecified) | > 500 µg/mL | 1 IU mg-1 | > 625 µg/mL | > 625 µg/mL | – | – | – | – | – | – | – | – | – | – | – | – | – | – | –
CC(=O)OC/C(=C\C(=O)[O-])OC1OC(COS(=O)(=O)[O-])C(OC2OC(C(=O)[O-])C(OC3OC(COS(=O)(=O)[O-])C(OC4OC(C(=O)[O-])C(OC5OC(CS(=O)(=O)[O-])C(O)C(OC(C)=O)C5NS(=O)(=O)[O-])C(OC(C)=O)C4OS(=O)(=O)[O-])C(OC(C)=O)C3NS(=O)(=O)[O-])C(OC(C)=O)C2OS(=O)(=O)[O-])C(OC(C)=O)C1NS(=O)(=O)[O-].[Na+].[Na+].[Na+].[Na+].[Na+].[Na+].[Na+].[Na+].[Na+].[Na+].[Na+] (stereo unspecified) | 165 µg/mL | – | 0.59 µg/mL | 0.53 µg/mL | >943 | 1.3 µg/mL | 0.5 µg/mL | 4.3 µg/mL | >847 | 10 IU mg-1 | 1.5 µg/mL | 7.4 µg/mL | 0.6 µg/mL | 2.2 µg/mL | – | – | – | – | –
CCCC(=O)OC/C(=C\C(=O)OCc1ccccc1)OC1OC(COS(=O)(=O)[O-])C(OC2OC(C(=O)OCc3ccccc3)C(OC3OC(COS(=O)(=O)[O-])C(OC4OC(C(=O)OCc5ccccc5)C(OC5OC(COS(=O)(=O)[O-])C(O)C(OC(=O)CCC)C5NS(=O)(=O)[O-])C(OC(=O)CCC)C4OS(=O)(=O)[O-])C(OC(=O)CCC)C3NS(=O)(=O)[O-])C(OC(=O)CCC)C2OS(=O)(=O)[O-])C(OC(=O)CCC)C1NS(=O)(=O)[O-].[Na+].[Na+].[Na+].[Na+].[Na+].[Na+].[Na+].[Na+] (stereo unspecified) | 1 µg/mL | – | 0.42 µg/mL | 0.36 µg/mL | >1389 | 0.2 µg/mL | 0.2 µg/mL | 1.3 µg/mL | >1190 | 4 IU mg-1 | 1.1 µg/mL | 10.2 µg/mL | 0.7 µg/mL | 0.9 µg/mL | 1 µg/mL | – | – | – | –
O=C([O-])/C=C(\CO)OC1OC(COS(=O)(=O)[O-])C(OC2OC(C(=O)[O-])C(OC3OC(COS(=O)(=O)[O-])C(OC4OC(C(=O)[O-])C(OC5OC(COS(=O)(=O)[O-])C(O)C(O)C5NS(=O)(=O)[O-])C(O)C4OS(=O)(=O)[O-])C(O)C3NS(=O)(=O)[O-])C(O)C2OS(=O)(=O)[O-])C(O)C1NS(=O)(=O)[O-].[Na+].[Na+].[Na+].[Na+].[Na+].[Na+].[Na+].[Na+].[Na+].[Na+].[Na+] (stereo in doubt; 2a) | – | – | – | – | >327 | 0.3 µg/mL | 1.5 µg/mL | 17.9 µg/mL | >80 | 4 IU mg-1 | 11.7 µg/mL | 150 µg/mL | 1.5 µg/mL | > 250 µg/mL | – | > 500 µg/mL | 6.3 µg/mL | 1.53 µg/mL | –
CCCCCC(=O)OC/C(=C\C(=O)[O-])OC1OC(COS(=O)(=O)[O-])C(OC2OC(C(=O)[O-])C(OC3OC(COS(=O)(=O)[O-])C(OC4OC(C(=O)[O-])C(OC5OC(CS(=O)(=O)[O-])C(O)C(OC(=O)CCCCC)C5NS(=O)(=O)[O-])C(OC(=O)CCCCC)C4OS(=O)(=O)[O-])C(OC(=O)CCCCC)C3NS(=O)(=O)[O-])C(OC(=O)CCCCC)C2OS(=O)(=O)[O-])C(OC(=O)CCCCC)C1NS(=O)(=O)[O-].[Na+].[Na+].[Na+].[Na+].[Na+].[Na+].[Na+].[Na+].[Na+].[Na+].[Na+] (stereo in doubt; 3h) | – | – | – | – | >5000 | – | – | – | >1250 | 6 IU mg-1 | – | – | – | – | – | 3 µg/mL | 0.4 µg/mL | 0.1 µg/mL | 50 µg/mL
CCCC(=O)OC/C(=C\C(=O)[O-])O[C@H]1O[C@H](COS(=O)(=O)[O-])[C@@H](O[C@@H]2O[C@@H](C(=O)[O-])[C@@H](O[C@H]3O[C@H](COS(=O)(=O)[O-])[C@@H](O[C@@H]4O[C@@H](C(=O)[O-])[C@@H](O[C@H]5O[C@H](CS(=O)(=O)[O-])[C@@H](O)[C@H](OC(=O)CCC)[C@H]5NS(=O)(=O)[O-])[C@H](OC(=O)CCC)[C@H]4OS(=O)(=O)[O-])[C@H](OC(=O)CCC)[C@H]3NS(=O)(=O)[O-])[C@H](OC(=O)CCC)[C@H]2OS(=O)(=O)[O-])[C@H](OC(=O)CCC)[C@H]1NS(=O)(=O)[O-].[Na+].[Na+].[Na+].[Na+].[Na+].[Na+].[Na+].[Na+].[Na+].[Na+].[Na+] (stereo in doubt; 4g) | – | – | – | – | – | 0.1 µg/mL | 0.1 µg/mL | 1.3 µg/mL | >2141 | 8.5 IU mg-1 | 0.9 µg/mL | 5.9 µg/mL | 0.3 µg/mL | 0.7 µg/mL | – | 31.9 µg/mL | 0.17 µg/mL | – | –
CCCCCCCCOC(=O)/C=C(\CO)OC1OC(COS(=O)(=O)[O-])C(OC2OC(C(=O)OCCCCCCCC)C(OC3OC(COS(=O)(=O)[O-])C(OC4OC(C(=O)OCCCCCCCC)C(OC5OC(COS(=O)(=O)[O-])C(O)C(O)C5NS(=O)(=O)[O-])C(O)C4OS(=O)(=O)[O-])C(O)C3NS(=O)(=O)[O-])C(O)C2OS(=O)(=O)[O-])C(O)C1NS(=O)(=O)[O-].[Na+].[Na+].[Na+].[Na+].[Na+].[Na+].[Na+].[Na+] (stereo in doubt; 7f) | 4 µg/mL | – | – | 0.7 µg/mL | >714 | – | – | – | >454 | 3 IU mg-1 | – | – | – | – | 18 µg/mL | – | 1.1 µg/mL | – | –
CCCCCCCCOC(=O)/C=C(\CO)OC1OC(COS(=O)(=O)[O-])C(OC2OC(C(=O)OCCCCCCCC)C(OC3OC(COS(=O)(=O)[O-])C(OC4OC(C(=O)OCCCCCCCC)C(OC5OC(COS(=O)(=O)[O-])C(O)C(O)C5NS(=O)(=O)[O-])C(O)C4OS(=O)(=O)[O-])C(O)C3NS(=O)(=O)[O-])C(O)C2OS(=O)(=O)[O-])C(O)C1NS(=O)(=O)[O-].[Na+].[Na+].[Na+].[Na+].[Na+].[Na+].[Na+].[Na+] (stereo in doubt; 7g) | – | – | – | – | >833 | – | – | – | >1000 | 6 IU mg-1 | – | – | – | – | – | 4 µg/mL | 0.5 µg/mL | 0.59 µg/mL | 20 µg/mL
